Source: ChEMBL document CHEMBL6177922, “Antibacterial activity of the structurally novel C-2 amine-substituted analogues based on quinoxaline” (RSC Med Chem, 2025)
Values after ≈ are worked out from the molar mass of the structure shown. Active and inactive are the calls of the source. The calls are words filed in the database; no cut-off is given here.

Assays:
Bacillus subtilis = test: Antibacterial activity against drug sensitive Bacillus subtilis 168 assessed as reduction in bacterial growth by broth microdilution method; assay type: functional
Outline: (§1)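 MICs were determined by standard twofold serial broth microdilution in lysogeny broth (LB) medium.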

Escherichia coli [1] = test: Antibacterial activity against drug sensitive Escherichia coli DH5alpha assessed as reduction in bacterial growth by broth microdilution method; assay type: functional; outline: as §1
Pseudomonas aeruginosa = test: Antibacterial activity against drug sensitive Pseudomonas aeruginosa PAO1 assessed as reduction in bacterial growth by broth microdilution method; assay type: functional; outline: as §1
Klebsiella pneumoniae = test: Antibacterial activity against drug-resistant Klebsiella pneumoniae assessed as reduction in bacterial growth by broth microdilution method; assay type: functional
Outline: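 Twofold serial dilution (microdilution) MIC in lysogeny broth (LB) medium against drug-resistant strains: MRSA USA300, vancomycin-resistant Enterococci, Klebsiella pneumoniae.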

Staphylococcus aureus [2] = test: Drug resistance, ratio of MIC for Staphylococcus aureus after 15 days to MIC for Staphylococcus aureus after initial exposure; assay type: functional; conditions: time 15 day
Outline: (§2)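 Resistance development: MRSA serially subcultured in fresh medium starting from the initial MIC. MIC reassessed every 24 h over 24 days, alongside a reference antibiotic given in twofold dilutions.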

Staphylococcus aureus [3] = test: Antibacterial activity against methicillin-resistant Staphylococcus aureus measured for 15 days; assay type: functional, organism-based; conditions: time 15.0 day; outline: as §2
Escherichia coli [4] = test: Antibacterial activity against Escherichia coli measured for 15 days; assay type: functional, organism-based; conditions: time 15.0 day
Outline: (§3)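 E. coli was serially subcultured in fresh medium, starting from the initial MIC. The MIC was redetermined every 24 h. A reference antibiotic was tested in parallel by twofold dilution. The regimen ran for 24 days in total.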

Escherichia coli [5] = test: Antibacterial activity against Escherichia coli measured for 9 days; assay type: functional, organism-based; conditions: time 9.0 day; outline: as §3
Staphylococcus aureus [6] = test: Bactericidal activity against methicillin-resistant Staphylococcus aureus at 2 times MIC incubated for 24 hrs by time kill assay; assay type: functional, organism-based
Outline: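 Time-kill: MRSA grown 24 h at 37 °C, adjusted to ~2 × 10^6 CFU mL-1, exposed at 2× or 3× MIC with shaking at 37 °C. Aliquots taken at 0.5–13 h, serially diluted 10-fold in PBS, plated on Mueller–Hinton agar, counted after 24 h at 37 °C. Duplicate.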

Escherichia coli [7] = test: Bactericidal activity against Escherichia coli assessed as inhibition of bacterial growth at 3 times MIC incubated for 24 hrs by time kill assay; assay type: functional, organism-based
Outline: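 Time-kill assay: E. coli was precultured for […] at 37 °C and adjusted to about 2 × 10^6 CFU mL−1. It was exposed to 3× MIC at 37 °C with shaking. Samples were taken at 0.5–13 h, serially 10-fold diluted in PBS and plated on Mueller–Hinton agar, and colonies were counted after 24 h at 37 °C. Run in duplicate.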

MCF7 = test: Cytotoxicity against human MCF7 cells assessed as inhibition of cell growth incubated for 24 hrs by MTT assay; assay type: functional, cell-based; conditions: MCF7, 24 h
Outline: (§4)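 MTT assay with 24 h exposure of cells to the samples. IC50 is the concentration giving 50% growth inhibition, reported as mean ± S.D. of three independent experiments.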

[8] = Cytotoxicity against human HK-2 cells assessed as inhibition of cell growth incubated for 24 hrs by MTT assay; assay type: toxicity, cell-based; outline: as §4
Staphylococcus aureus [9] = test: Antibiofilm activity against Methicillin-resistant Staphylococcus aureus assessed as reduction in number of viable cells at 8 times MIC incubated for 24 hrs; assay type: functional, organism-based
Staphylococcus aureus [10] = test: Antibiofilm activity against Methicillin-resistant Staphylococcus aureus assessed as reduction in number of viable cells at 2 times MIC incubated for 24 hrs; assay type: functional, organism-based
Outline: (§5)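 Biofilm eradication: mid-log MRSA at 2 × 10^6 CFU mL-1 grown 48 h to form biofilms, then washed with PBS. Biofilms exposed to compound at MIC, 2× or 3× MIC for 24 h; medium-only control. Biofilms dispersed with trypsin–EDTA, serial 10-fold dilutions plated, colonies counted after 24 h, expressed as log10 CFU mL-1.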

Staphylococcus aureus [11] = test: Antibiofilm activity against Methicillin-resistant Staphylococcus aureus assessed as reduction in number of viable cells at 3 times MIC incubated for 24 hrs; assay type: functional, organism-based; outline: as §5
Escherichia coli [12] = test: Antibiofilm activity against Escherichia coli assessed as reduction in number of viable cells at 2 times MIC incubated for 24 hrs; assay type: functional, organism-based
Outline: (§6)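 E. coli was grown to mid-log phase and adjusted to 2 × 10^6 CFU mL−1. Biofilms were grown for 48 h, then the spent medium was removed and loose cells were washed off with PBS. Compound was added at MIC, 2× MIC or 4× MIC for 24 h, with a sterile-medium control. Biofilms were dispersed with trypsin–EDTA, 10-fold dilutions were plated, and colonies were counted after 24 h as log10 CFU mL−1.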

Escherichia coli [13] = test: Antibiofilm activity against Escherichia coli assessed as reduction in number of viable cells at 4 times MIC incubated for 24 hrs; assay type: functional, organism-based; outline: as §6
Escherichia coli [14] = test: Antibiofilm activity against Escherichia coli assessed as reduction in number of viable cells at 8 times MIC incubated for 24 hrs; assay type: functional, organism-based
Staphylococcus aureus [15] = test: Antibacterial activity against methicillin-resistant Staphylococcus aureus assessed as reduction in viable bacterial count at 2 to 4 times MIC measured after 18 hrs; assay type: functional, organism-based
Staphylococcus aureus [16] = test: Antibacterial activity against methicillin-resistant Staphylococcus aureus assessed as increase in number of bacteria at 2 times MIC measured at 3 hrs; assay type: functional, organism-based
Outline: (§7)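 Cells washed three times in sterile saline by centrifugation, moved to fresh TSB at 37 °C. Viable counts plated on TSB agar at 2–17 h. PCE = t − c, the time for a 1-log rise in treated versus control. Run twice.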

Staphylococcus aureus [17] = test: Antibacterial activity against methicillin-resistant Staphylococcus aureus assessed as increase in number of bacteria at 3 times MIC measured up to 5 hrs; assay type: functional, organism-based; outline: as §7
Staphylococcus aureus [18] = test: Antibacterial activity against methicillin-resistant Staphylococcus aureus assessed as effect on viable bacterial growth measured after 24 hrs; assay type: functional, organism-based
Cell membrane [19] = test: Induction of cell membrane permeabilization in methicillin-resistant Staphylococcus aureus assessed as increase in fluorescence intensity at 3 times MIC incubated for 8 hrs by PI staining based confocal laser scanning microscopic analysis; assay type: subcellular
Outline: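 Log-phase MRSA washed in PBS (10 mM, pH 7.2) and resuspended at 2 × 10^6 CFU mL-1 (OD600 0.2–0.4). Treated at 3× MIC for 8 h at 37 °C, PBS control. Stained with SYTO 9/propidium iodide 30 min in the dark, imaged by confocal laser scanning microscopy. Duplicate.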

Cell membrane [20] = test: Induction of cell membrane integrity in Escherichia coli assessed as increase in K+ efflux at 3 times MIC by absorption spectrophotometric analysis; assay type: subcellular
Outline: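 Mid-log E. coli (6 h culture) was suspended to about 2 × 10^6 CFU mL−1 in 10 mM HEPES pH 7.3 plus 5 mM glucose (1:1). Cells were incubated with 3× MIC at 37 °C for various times, with a PBS control. Supernatant K+ was measured by atomic absorption spectrophotometry. Run in duplicate.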

Staphylococcus aureus [21] = test: Antibacterial activity against methicillin-resistant Staphylococcus aureus infected in Kunming mouse corneal infection model assessed as reduction in viable bacterial count at 3 mg/ml, TOP administered 3 times daily for 1 week; assay type: functional, organism-based; conditions: time 1.0 weeks
Outline: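 Corneal infection model: male and female Kunming mice (~20 g) immunosuppressed with daily i.p. cyclophosphamide for 3 days. Anesthetized with i.p. avertin (400 mg kg-1), corneas abraded and given 20 μL MRSA (6 × 10^7 CFU mL-1). From 24 h post-infection, treated by topical smear three times daily for one week. Controls: 5% glucose and 5% vancomycin. Six mice per group. Corneal viable counts measured.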

In the case of `CC(C)(C)c1ccc(CCNc2nc3ccccc3nc2N)cc1`, the MIC (Bacillus subtilis) is reported as 8 µg/mL (≈ 25 µM), the MIC (Escherichia coli [1]) is reported as 4 µg/mL (≈ 12.5 µM) and the MIC (Pseudomonas aeruginosa) is reported as 64 µg/mL (≈ 200 µM). The MIC (Klebsiella pneumoniae) was 128 µg/mL (≈ 399 µM), the Ratio (Staphylococcus aureus [2]) was 3 and the Activity (Staphylococcus aureus [3]) was “Active”. The Activity (Escherichia coli [4]) was “Active”, the Activity (Escherichia coli [5]) was “Active” and the Activity (Staphylococcus aureus [6]) was “inactive”. For the same molecule, the Activity (Escherichia coli [7]) was “Active”, the IC50 (MCF7) was 72.5 µg/mL (≈ 226 µM) and the IC50 at 24 h [8] was 146 µg/mL (≈ 454 µM). For the same molecule, the Activity (Staphylococcus aureus [9]) was “Active”, the Activity (Staphylococcus aureus [10]) was “Active” and the Activity (Staphylococcus aureus [11]) was “Active”. The Activity (Escherichia coli [12]) was “Active”, the Activity (Escherichia coli [13]) was “Active” and the Activity (Escherichia coli [14]) was “Active”. The Activity (Staphylococcus aureus [15]) was “Active”, the Activity (Staphylococcus aureus [16]) was “Active” and the Activity (Staphylococcus aureus [17]) was “Active”. The Activity (Staphylococcus aureus [18]) was “Active”, the Activity (Cell membrane [19]) was “inactive” and the Activity (Cell membrane [20]) was “Active”. For the same molecule, the Activity (Staphylococcus aureus [21]) was “inactive”.
